Activity calls are given as the source filed them. The calls are words filed in the database; no cut-off is given here.
Assays:
[1] = target: T1, RAC-alpha serine/threonine-protein kinase (Homo sapiens, UniProt P31749); test: Inhibition of GST-tagged PKB/Akt1 incubated for 5 mins before eNOS substrate and ATP addition measured after 30 mins by kinase assay
[2] = target: T1, RAC-alpha serine/threonine-protein kinase; test: Inhibition of GST-tagged PKB/Akt1 incubated for 5 mins before eNOS substrate and ATP addition at > 50 uM measured after 30 mins by kinase assay
Method in brief: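 HTScan PKB/Akt1 kit: active recombinant GST-Akt1 (4 ng) in kinase buffer (Tris-HCl pH 7.5, MgCl2, β-glycerophosphate, Na3VO4, DTT) preincubated with compound or DMSO vehicle 5 min at room temperature. ATP/substrate cocktail with eNOS substrate added. Reaction stopped with 50 mM EDTA (pH 8.0); activity read per kit instructions. H-89 as positive control.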

PC-3 = test: Antiproliferative activity against human PC3 after 72 hrs by MTT assay; format: functional, cell-based; details: PC-3, 72 h
Method in brief: (§1)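 MTT read-out: cells seeded at 4000 per well, attached overnight, exposed to compound over 1.0–100.0 µM for 72 h. MTT solution (5.0 mg/ml) added for a further 4 h at 37 °C, formazan dissolved in DMSO, absorbance at 570 nm. Triplicate wells in three independent experiments; IC50 from dose–effect analysis.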

HL-60 = test: Antiproliferative activity against human HL60 after 72 hrs by MTT assay; format: functional, cell-based; details: HL-60, 72 h; method in brief: as §1
OVCAR-8 [3] = test: Decrease in GSK3-beta protein level in human OVCAR8 cells at 20 uM by Western blot analysis; format: functional, cell-based
Method in brief: (§2)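 OVCAR-8 cells treated, harvested, washed in ice-cold PBS and lysed in immunoprecipitation buffer with NaF, β-glycerophosphate, detergents and PMSF. Debris pelleted at 13,000 rpm for 30 min at 4 °C; protein measured by Bradford. Immunoblots probed for phospho-Akt Ser-473, phospho- and total GSK3, with GAPDH.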

OVCAR-8 [4] = test: Antiproliferative activity against human OVCAR8 after 72 hrs by MTT assay; format: functional, cell-based; details: OVCAR-8, 72 h; method in brief: as §1
OVCAR-8 [5] = test: Inhibition of PKB/Akt in human OVCAR8 cells assessed as decrease of GSK3-beta phosphorylation at 20 uM after Western blot analysis; format: cell-based; method in brief: as §2
OVCAR-8 [6] = test: Down regulation of PKB/Akt phosphorylation at Ser-473 in human OVCAR8 cells at 20 uM by Western blot analysis; format: functional, cell-based; method in brief: as §2
OVCAR-8 [7] = test: Induction of apoptosis in human OVCAR8 cells assessed as apoptotic cells at 20 uM after 72 hrs by Annexin V-FITC/propidium iodide staining-based FACS analysis; format: functional
Method in brief: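 OVCAR-8 cells (5 × 10^4 cells/ml) cultured in flasks and treated with vehicle or compound. After treatment, cells harvested and washed twice in ice-cold PBS, then stained with Annexin V-FITC/propidium iodide and analysed by flow cytometry.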

T1 sequence (P31749 whole entry): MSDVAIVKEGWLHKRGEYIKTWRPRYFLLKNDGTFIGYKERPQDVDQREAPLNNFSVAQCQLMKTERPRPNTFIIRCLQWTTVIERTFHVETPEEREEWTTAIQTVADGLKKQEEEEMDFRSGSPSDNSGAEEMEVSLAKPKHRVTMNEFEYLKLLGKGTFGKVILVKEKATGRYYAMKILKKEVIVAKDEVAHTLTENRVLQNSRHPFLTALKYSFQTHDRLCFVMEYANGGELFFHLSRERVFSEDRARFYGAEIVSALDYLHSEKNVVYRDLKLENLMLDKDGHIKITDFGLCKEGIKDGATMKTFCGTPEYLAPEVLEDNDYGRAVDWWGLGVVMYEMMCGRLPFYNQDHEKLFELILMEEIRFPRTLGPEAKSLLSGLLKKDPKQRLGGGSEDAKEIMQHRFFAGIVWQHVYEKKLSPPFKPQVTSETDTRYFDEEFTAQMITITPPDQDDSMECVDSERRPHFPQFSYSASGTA

O=c1cc(CSc2nnc(O)n2C2Cc3ccccc3C2)c2ccc(O)cc2o1
IC50 [1]: Not Active

CC(C)=CCc1cc(C(=O)/C=C/c2cccc(O)c2)c(O)cc1O
IC50 ([1]; read-out: IC50): 85.9 µM

CC(=O)Nc1cccc(-n2nnc(SCC(=O)NCc3cccs3)n2)c1
IC50 ([1]; read-out: IC50): > 50 µM
inhibition [2]: 19.6%

CC(C)=CCc1c(O)cc2oc(-c3ccc(O)cc3O)cc(=O)c2c1O
IC50 ([1]; read-out: IC50): 54.5 µM

CC(C)=CCc1c(O)cc2oc(-c3ccc(O)c(O)c3)cc(=O)c2c1O
IC50 (PC-3): 14.6 µM
IC50 (HL-60): 2.5 µM
Activity (OVCAR-8 [3]): inactive
IC50 (OVCAR-8 [4]): 23.8 µM
inhibition (OVCAR-8 [5]): Active
IC50 ([1]; read-out: IC50): 5.4 µM
Activity (OVCAR-8 [6]): Active
Activity (OVCAR-8 [7]): 40.19%

CC(C)=CCc1c(O)cc(O)c(C(=O)/C=C/c2ccc(O)cc2)c1O [DEMETHYLXANTHOHUMOL]
IC50 ([1]; read-out: IC50): 144 µM

CC(C)=CCc1cc2c(=O)cc(-c3ccc(O)cc3O)oc2cc1O
IC50 [1]: Not Active

Cc1ccc(S(=O)(=O)OC[C@H]2O[C@@H](n3cnc4c(=O)[nH]c(NC(=O)C(C)C)nc43)C[C@H]2O)cc1
IC50 [1]: Not Active

CC(C)=CCc1c(O)cc(O)c2c(=O)cc(-c3ccc(O)c(O)c3)oc12
IC50 (PC-3): 18.6 µM
IC50 (HL-60): 3.31 µM
Activity (OVCAR-8 [3]): inactive
IC50 (OVCAR-8 [4]): 16.6 µM
inhibition (OVCAR-8 [5]): Active
IC50 ([1]; read-out: IC50): 3.9 µM
Activity (OVCAR-8 [6]): Active
Activity (OVCAR-8 [7]): 49.11%

Source: ChEMBL document CHEMBL1914446, “Pharmacophore identification, virtual screening and biological evaluation of prenylated flavonoids derivatives as PKB/Akt1 inhibitors” (Eur J Med Chem, 2011)
